Reference: ChEMBL document CHEMBL5058577, “EUbOPEN Chemogenomics Library 2 (Multiplex)” (2022)

Tested on: Fibroblast
Assay: Multiplex assay against human fibroblast
Assay type: toxicity, cell-based
In short: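 Compound was added to live cells that had been stained at seeding with Hoechst33342, BioTracker Green Microtubule Cytoskeleton Dye, MitoTracker Red and Annexin V Alexa Fluor 680, and imaging followed on a CQ1 microscope at 37°C and 5% CO2. CellPathfinder machine-learning gating divided cells into Hoechst high-intensity objects or normal cells, normal cells into healthy, pyknosed or fragmented nuclei, and pyknosed cells into mitotic or apoptotic. Tubulin, mitochondrial-mass and membrane-permeability phenotypes are per cents of healthy-nucleus cells.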

[1] = 12 h, 1 µM, compound concentration 1 uM, replicate 1
[2] = 12 h, 1 µM, compound concentration 1 uM, replicate 2
[3] = 12 h, 10 µM, compound concentration 10 uM, replicate 1
[4] = 12 h, 10 µM, compound concentration 10 uM, replicate 2
[5] = 24 h, 1 µM, compound concentration 1 uM, replicate 1
[6] = 24 h, 1 µM, compound concentration 1 uM, replicate 2
[7] = 24 h, 10 µM, compound concentration 10 uM, replicate 1
[8] = 24 h, 10 µM, compound concentration 10 uM, replicate 2
[9] = 48 h, 1 µM, compound concentration 1 uM, replicate 1
[10] = 48 h, 1 µM, compound concentration 1 uM, replicate 2
[11] = 48 h, 10 µM, compound concentration 10 uM, replicate 1
[12] = 48 h, 10 µM, compound concentration 10 uM, replicate 2

SMILES: CC(C)c1noc(N2CCC(COc3ccc(-c4ccc(S(C)(=O)=O)cc4)nc3)CC2)n1 [GSK-1292263]
- Population Apoptotic (%) [1]: 38%
- Population Fragmented Nuclei (%) [1]: 14%
- Population Healthy Nuclei (%) [1]: 74%
- Population Hoechst High Intensity Objects (%) [1]: 2%
- Population Membrane Permeable-Phenotype (%) [1]: 0%
- Population Mitochondria Different-Phenotype (%) [1]: 1%
- Population Mitotic Cells (%) [1]: 61%
- Population Normal (%) [1]: 97%
- Population Pyknosed Nuclei (%) [1]: 11%
- Population Tubulin-Different-Phenotype (%) [1]: 21%
- Total Cell Count [1]: 189
- Population Apoptotic (%) [2]: 29%
- Population Fragmented Nuclei (%) [2]: 18%
- Population Healthy Nuclei (%) [2]: 50%
- Population Hoechst High Intensity Objects (%) [2]: 6%
- Population Membrane Permeable-Phenotype (%) [2]: 4%
- Population Mitochondria Different-Phenotype (%) [2]: 5%
- Population Mitotic Cells (%) [2]: 70%
- Population Normal (%) [2]: 93%
- Population Pyknosed Nuclei (%) [2]: 31%
- Population Tubulin-Different-Phenotype (%) [2]: 41%
- Total Cell Count [2]: 149
- Population Apoptotic (%) [3]: 39%
- Population Fragmented Nuclei (%) [3]: 8%
- Population Healthy Nuclei (%) [3]: 65%
- Population Hoechst High Intensity Objects (%) [3]: 3%
- Population Membrane Permeable-Phenotype (%) [3]: 1%
- Population Mitochondria Different-Phenotype (%) [3]: 5%
- Population Mitotic Cells (%) [3]: 60%
- Population Normal (%) [3]: 96%
- Population Pyknosed Nuclei (%) [3]: 26%
- Population Tubulin-Different-Phenotype (%) [3]: 39%
- Total Cell Count [3]: 162
- Population Apoptotic (%) [4]: 35%
- Population Fragmented Nuclei (%) [4]: 26%
- Population Healthy Nuclei (%) [4]: 45%
- Population Hoechst High Intensity Objects (%) [4]: 2%
- Population Membrane Permeable-Phenotype (%) [4]: 6%
- Population Mitochondria Different-Phenotype (%) [4]: 10%
- Population Mitotic Cells (%) [4]: 64%
- Population Normal (%) [4]: 97%
- Population Pyknosed Nuclei (%) [4]: 27%
- Population Tubulin-Different-Phenotype (%) [4]: 61%
- Total Cell Count [4]: 145
- Population Apoptotic (%) [5]: 50%
- Population Fragmented Nuclei (%) [5]: 9%
- Population Healthy Nuclei (%) [5]: 78%
- Population Hoechst High Intensity Objects (%) [5]: 3%
- Population Membrane Permeable-Phenotype (%) [5]: 1%
- Population Mitochondria Different-Phenotype (%) [5]: 0%
- Population Mitotic Cells (%) [5]: 50%
- Population Normal (%) [5]: 96%
- Population Pyknosed Nuclei (%) [5]: 11%
- Population Tubulin-Different-Phenotype (%) [5]: 17%
- Total Cell Count [5]: 182
- Population Apoptotic (%) [6]: 44%
- Population Fragmented Nuclei (%) [6]: 20%
- Population Healthy Nuclei (%) [6]: 53%
- Population Hoechst High Intensity Objects (%) [6]: 7%
- Population Membrane Permeable-Phenotype (%) [6]: 4%
- Population Mitochondria Different-Phenotype (%) [6]: 2%
- Population Mitotic Cells (%) [6]: 55%
- Population Normal (%) [6]: 92%
- Population Pyknosed Nuclei (%) [6]: 25%
- Population Tubulin-Different-Phenotype (%) [6]: 41%
- Total Cell Count [6]: 142
- Population Apoptotic (%) [7]: 52%
- Population Fragmented Nuclei (%) [7]: 12%
- Population Healthy Nuclei (%) [7]: 67%
- Population Hoechst High Intensity Objects (%) [7]: 2%
- Population Membrane Permeable-Phenotype (%) [7]: 1%
- Population Mitochondria Different-Phenotype (%) [7]: 5%
- Population Mitotic Cells (%) [7]: 47%
- Population Normal (%) [7]: 97%
- Population Pyknosed Nuclei (%) [7]: 20%
- Population Tubulin-Different-Phenotype (%) [7]: 50%
- Total Cell Count [7]: 168
- Population Apoptotic (%) [8]: 46%
- Population Fragmented Nuclei (%) [8]: 21%
- Population Healthy Nuclei (%) [8]: 55%
- Population Hoechst High Intensity Objects (%) [8]: 3%
- Population Membrane Permeable-Phenotype (%) [8]: 10%
- Population Mitochondria Different-Phenotype (%) [8]: 10%
- Population Mitotic Cells (%) [8]: 53%
- Population Normal (%) [8]: 96%
- Population Pyknosed Nuclei (%) [8]: 23%
- Population Tubulin-Different-Phenotype (%) [8]: 56%
- Total Cell Count [8]: 123
- Population Apoptotic (%) [9]: 66%
- Population Fragmented Nuclei (%) [9]: 19%
- Population Healthy Nuclei (%) [9]: 74%
- Population Hoechst High Intensity Objects (%) [9]: 3%
- Population Membrane Permeable-Phenotype (%) [9]: 0%
- Population Mitochondria Different-Phenotype (%) [9]: 1%
- Population Mitotic Cells (%) [9]: 33%
- Population Normal (%) [9]: 96%
- Population Pyknosed Nuclei (%) [9]: 6%
- Population Tubulin-Different-Phenotype (%) [9]: 22%
- Total Cell Count [9]: 193
- Population Apoptotic (%) [10]: 54%
- Population Fragmented Nuclei (%) [10]: 27%
- Population Healthy Nuclei (%) [10]: 47%
- Population Hoechst High Intensity Objects (%) [10]: 8%
- Population Membrane Permeable-Phenotype (%) [10]: 13%
- Population Mitochondria Different-Phenotype (%) [10]: 4%
- Population Mitotic Cells (%) [10]: 45%
- Population Normal (%) [10]: 91%
- Population Pyknosed Nuclei (%) [10]: 24%
- Population Tubulin-Different-Phenotype (%) [10]: 55%
- Total Cell Count [10]: 156
- Population Apoptotic (%) [11]: 63%
- Population Fragmented Nuclei (%) [11]: 13%
- Population Healthy Nuclei (%) [11]: 65%
- Population Hoechst High Intensity Objects (%) [11]: 2%
- Population Membrane Permeable-Phenotype (%) [11]: 0%
- Population Mitochondria Different-Phenotype (%) [11]: 8%
- Population Mitotic Cells (%) [11]: 36%
- Population Normal (%) [11]: 97%
- Population Pyknosed Nuclei (%) [11]: 20%
- Population Tubulin-Different-Phenotype (%) [11]: 48%
- Total Cell Count [11]: 164
- Population Apoptotic (%) [12]: 50%
- Population Fragmented Nuclei (%) [12]: 31%
- Population Healthy Nuclei (%) [12]: 51%
- Population Hoechst High Intensity Objects (%) [12]: 0%
- Population Membrane Permeable-Phenotype (%) [12]: 9%
- Population Mitochondria Different-Phenotype (%) [12]: 14%
- Population Mitotic Cells (%) [12]: 50%
- Population Normal (%) [12]: 100%
- Population Pyknosed Nuclei (%) [12]: 17%
- Population Tubulin-Different-Phenotype (%) [12]: 76%
- Total Cell Count [12]: 125
